These results are taken from the RNAGym collection of RNA variant scans (doi:10.1002/anie.201605470).

Sequences and labels used below:
B1: Osa-1-4 twister ribozyme (parent)
chain: CCGCCUAACACUGCCAAUGCCGGUCCCAAGCCCGGAUAAAAGUGGAGGGGGCGG

Variants of B1 are the subject of the data set. The data set is described as follows: self-cleavage, relative activity (ratio to wild type); higher = more cleavage; co-transcriptional. A digest of the protocol: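 Values are relative activity: the fraction cleaved, normalised to wild type. A doped DNA template for a 54-nucleotide twister ribozyme from Oryza sativa had 97 % wild-type base and 1 % of each other base at the 48 positions downstream of the cleavage site. The RNA was transcribed in vitro for 2 h at 37 °C so that it could cleave itself co-transcriptionally, then sequenced deeply, with cleavage status scored from the presence or absence of upstream sequence in reads.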
Regarding CCGCCUAACACUGCCAAUGCCUGUCCCAAGCCCCGAUAAAAGUGGAGGGGGCGG [G22U G34C], the self-cleavage was 0.4.

Regarding CCGCCUAACACUGCCAAUGCCUCUCCCAAGCCCGGAUAAAAGUGGAGGGGGCGG [G22U G23C], the self-cleavage came to 0.04.

Regarding CCGCCUAACACUGCCAAUGCCUAUCCCAAGCCCGGAUAAAAGUGGAGGGGGCGG [G22U G23A], the self-cleavage came out at 0.08.

As for CCGCCUAACACUGCCAAUGCCUUUCCCAAGCCCGGAUAAAAGUGGAGGGGGCGG [G22U G23U], the self-cleavage was found to be 0.07.

CCGCCUAACACUGCCAAUGCCUGUCCCAAGCCCGGAUAAAAGUGGAGGGGGCGG [G22U]: the self-cleavage was 0.93.

Take CCGCCUAACACUGCCAAUGCCUGUCCCAAGCCCGGAUAAAAGUGGAGCGGGCGG [G22U G48C]: the self-cleavage stood at 0.06.

Regarding CCGCCUAACACUGCCAAUGCCUGUCCCAAGCCCGGAUAAAAGUGGAGAGGGCGG [G22U G48A], the self-cleavage was 0.04.

On to CCGCCUAACACUGCCAAUGCCUGUCCCAAGCCCGGAUAAAAGUGGAGUGGGCGG [G22U G48U], for which the self-cleavage amounted to 0.05.

In the case of CCGCCUAACACUGCCAAAGCCUGUCCCAAGCCCGGAUAAAAGUGGAGGGGGCGG [G22U U18A], the self-cleavage is 0.84.

On to CCGCCUAACACUGCCAACGCCUGUCCCAAGCCCGGAUAAAAGUGGAGGGGGCGG [G22U U18C], for which the self-cleavage was found to be 0.68.

For CCGCCUAACACUGCCAAGGCCUGUCCCAAGCCCGGAUAAAAGUGGAGGGGGCGG [G22U U18G], the self-cleavage was found to be 0.82.

Turning to CCGCCUAACACUGCCAAUGCCUGUCCCAAGCCCGGAUAAAAGAGGAGGGGGCGG [G22U U43A], the self-cleavage worked out at 0.12.

As to CCGCCUAACACUGCCAAUGCCUGUCCCAAGCCCGGAUAAAAGCGGAGGGGGCGG [G22U U43C], the self-cleavage is 0.1.

For the variant CCGCCUAACACUGCCAAUGCCUGUCCCAAGCCCGGAUAAAAGGGGAGGGGGCGG [G22U U43G], the self-cleavage was determined as 0.08.

Take CCGCCUAACACUGCCAAUGCCCGUCCCAAGCCCGGAUAAAAGUGGAGGGGGCGU [G22C G54U]: the self-cleavage amounted to 0.16.

As for CCGCCUAACACUGCCAAUGCCCGUCCCAAGCCCGGAUAAAAGUGGAGGGGGCGC [G22C G54C], the self-cleavage worked out at 0.15.

On to CCGCCUAACACUGCCAAUGCCCGUCCCAAGCCCGGAUAAAAGUGGAGGGGGCGA [G22C G54A], for which the self-cleavage stood at 0.08.

CCGCCUAACACUGCCAAUGCCCGUCCCAAGCCCGGAUAAAAGUGGAGGGUGCGG [G22C G50U]: the self-cleavage was 0.11.

On to CCGCCUAACACUGCCAAUGCCCGUCCCAAGCCCGGAUAAAAGUGGAGGGCGCGG [G22C G50C], for which the self-cleavage was 0.05.

For the variant CCGCCUAACACUGCCAAUGCCCGUCCCAAGCCCGGAUAAAAGUGGAGGGAGCGG [G22C G50A], the self-cleavage was 0.34.

CCGCCUAACACUGCCAAUGCCUGUCCCAAGCCCGGAUAAAAGUGGAGGGGACGG [G22U G51A]: the self-cleavage was found to be 0.1.

As to CCGCCUAACACUGCCAAUGCCUGUCCCAAGCCCGGAUAAAAGUGGAGGGGCCGG [G22U G51C], the self-cleavage is 0.08.

In the case of CCGCCUAACACUGCCAAUGCCUGUCCCAAGCCCGGAUAAAAGUGGAGGGGUCGG [G22U G51U], the self-cleavage was 0.38.

For CCGCCUAACACUGCCAAUGCCCGGCCCAAGCCCGGAUAAAAGUGGAGGGGGCGG [G22C U24G], the self-cleavage was 0.03.

CCGCCUAACACUGCCAAUGCCCGCCCCAAGCCCGGAUAAAAGUGGAGGGGGCGG [G22C U24C]: the self-cleavage amounted to 0.03.

Regarding CCGCCUAACACUGCCAAUGCCCGACCCAAGCCCGGAUAAAAGUGGAGGGGGCGG [G22C U24A], the self-cleavage is 0.04.

For the variant CCGCCUAACACUGCCAAUGCCCGUCCCAAGCCCGGAUAAAAGUGGAGGGGGCCG [G22C G53C], the self-cleavage was determined as 0.03.

CCGCCUAACACUGCCAAUGCCCGUCCCAAGCCCGGAUAAAAGUGGAGGGGGCAG [G22C G53A]: the self-cleavage amounted to 0.06.

Consider CCGCCUAACACUGCCAAUGCCCGUCCCAAGCCCGGAUAAAAGUGGAGGGGGCUG [G22C G53U], for which the self-cleavage was found to be 0.04.

With CCGCCUAACACUGCCAAUGCCGAUCCCAAACCCGGAUAAAAGUGGAGGGGGCGG [G23A G30A], the self-cleavage came out at 0.04.

For CCGCCUAACACUGCCAAUGCCCGUCCCAAGCCCGGAUAAAAGUGUAGGGGGCGG [G22C G45U], the self-cleavage worked out at 0.03.

Turning to CCGCCUAACACUGCCAAUGCCCGUCCCAAGCCCGGAUAAAAGUGGACGGGGCGG [G22C G47C], the self-cleavage is 0.02.

CCGCCUAACACUGCCAAUGCCCGUCCCAAGCCCGGAUAAAAGUGGAAGGGGCGG [G22C G47A]: the self-cleavage turned out to be 0.03.

Take CCGCCUAACACUGCCAAUGCCCGUCCCAAGCCCGGAUAAAAGUGGAUGGGGCGG [G22C G47U]: the self-cleavage was determined as 0.04.

Consider CCGCCUAACACCGCCAAUGCCUGUCCCAAGCCCGGAUAAAAGUGGAGGGGGCGG [G22U U12C], for which the self-cleavage was found to be 0.1.

Take CCGCCUAACACGGCCAAUGCCUGUCCCAAGCCCGGAUAAAAGUGGAGGGGGCGG [G22U U12G]: the self-cleavage turned out to be 0.05.

With CCGCCUAACACAGCCAAUGCCUGUCCCAAGCCCGGAUAAAAGUGGAGGGGGCGG [G22U U12A], the self-cleavage is 0.13.

As for CCGCCUAACACUGCCAAUGCCUGUCCCAAGCCCGGAUAAAAGUGGAGGAGGCGG [G22U G49A], the self-cleavage was 0.07.

Turning to CCGCCUAACACUGCCAAUGCCUGUCCCAAGCCCGGAUAAAAGUGGAGGUGGCGG [G22U G49U], the self-cleavage came to 0.05.

Turning to CCGCCUAACACUGCCAAUGCCUGUCCCAAGCCCGGAUAAAAGUGGAGGCGGCGG [G22U G49C], the self-cleavage turned out to be 0.05.

As to CCGCCUAACACUGCCAAGGCCCGUCCCAAGCCCGGAUAAAAGUGGAGGGGGCGG [G22C U18G], the self-cleavage turned out to be 0.17.

As to CCGCCUAACACUGCCAAAGCCCGUCCCAAGCCCGGAUAAAAGUGGAGGGGGCGG [G22C U18A], the self-cleavage came out at 0.14.

Consider CCGCCUAACACUGCCAACGCCCGUCCCAAGCCCGGAUAAAAGUGGAGGGGGCGG [G22C U18C], for which the self-cleavage was determined as 0.1.

With CCGCCUAACACUGCCAAUGCCUGUCCCAAGCCCGGAUAAAAGUGGAAGGGGCGG [G22U G47A], the self-cleavage amounted to 0.07.

As to CCGCCUAACACUGCCAAUGCCUGUCCCAAGCCCGGAUAAAAGUGGAUGGGGCGG [G22U G47U], the self-cleavage is 0.07.

For the variant CCGCCUAACACUGCCAAUGCCUGUCCCAAGCCCGGAUAAAAGUGGACGGGGCGG [G22U G47C], the self-cleavage came out at 0.05.

For the variant CCGCCUAACACUGCCAAUGCCUGUCCCAAACCCGGAUAAAAGUGGAGGGGGCGG [G22U G30A], the self-cleavage is 0.03.

On to CCGCCUAACACUGCCAAUGCCUGUCCCAACCCCGGAUAAAAGUGGAGGGGGCGG [G22U G30C], for which the self-cleavage stood at 0.04.

As for CCGCCUAACACUGCCAAUGCCUGUCCCAAUCCCGGAUAAAAGUGGAGGGGGCGG [G22U G30U], the self-cleavage came out at 0.03.
